Source: PMC12248229 (PeerJ, 2025)

Columns and labels:
Oatp1b2 = test: qRT-PCR mRNA expression in rat liver after 7 days of dosing; format: in vivo; conditions: after multiple doses
How it was run: (§1)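 Rats (n = 6/group) gavaged daily for 7 days with test compound: 2.5 or 1 mg/kg in 0.5% CMC-Na, or 100 mg/kg in 0.5% CMC-Na with 5% DMSO. Liver and intestine harvested under chloral hydrate and stored at −80 °C. TRNzol RNA extraction; 1 μg RNA reverse-transcribed. qPCR: 95 °C 15 min, then 40 cycles of 95 °C 10 s/60 °C 32 s. […] reference; 2^−ΔΔCT.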

[1] = cited from earlier work
[2] = test system: patients with chronic kidney disease; conditions: diverse group of patients with chronic kidney disease, ref Fauchier, Fauchier & Angoulvant, 2021, Herrington et al., 2023, Santos-Gallego et al., Wanner et al., 2016; cited from earlier work
Ugt1a7 = test: qRT-PCR mRNA expression in rat liver and intestine after 7 days of dosing; format: in vivo; conditions: after multiple doses
How it was run: as §1

[3] = Stability of analytes in rat plasma; format: physicochemical; conditions: n = 6
in vivo = format: in vivo, Sprague-Dawley (SD) rats; conditions: for half-life: t1/2, rats
P-gp = test: qRT-PCR mRNA expression in rat liver and intestine after 7 days of dosing; format: in vivo; conditions: after multiple doses
How it was run: as §1

[4] = Autosampler (15 °C) for 6 h, nominal 15 ng/mL
[5] = Autosampler (15 °C) for 6 h, nominal 800 ng/mL
[6] = Autosampler (15 °C) for 6 h, nominal 1,500 ng/mL
[7] = Room temperature for 4 h, nominal 15 ng/mL
[8] = Room temperature for 4 h, nominal 800 ng/mL
[9] = Room temperature for 4 h, nominal 1,500 ng/mL
[10] = Three freeze–thaw cycles (−80 °C to 25 °C), nominal 15 ng/mL
[11] = Three freeze–thaw cycles (−80 °C to 25 °C), nominal 800 ng/mL
[12] = Three freeze–thaw cycles (−80 °C to 25 °C), nominal 1,500 ng/mL
[13] = −80 °C for 30 days, nominal 15 ng/mL
[14] = −80 °C for 30 days, nominal 800 ng/mL
[15] = −80 °C for 30 days, nominal 1,500 ng/mL
[16] = rats, coadministered with sorafenib, versus control group
[17] = rats, empagliflozin […] after sorafenib 100 mg/kg for 7 consecutive days, n = 6

OC[C@H]1O[C@@H](c2ccc(Cl)c(Cc3ccc(O[C@H]4CCOC4)cc3)c2)[C@H](O)[C@@H](O)[C@@H]1O [Empagliflozin]
decrease of mRNA expression of Oatp1b2 (Oatp1b2): 37.43%
systemic exposure of each metabolite, of the total drug-related material ([1]; after oral administration, no reference given): less than 10%
time to highest levels in the body ([1]; following a single oral dose, ref Scheen, 2014): 1.0 to 2.0 h
dose eliminated in urine unchanged ([1]; ref Scheen, 2014): 11–19%
lowering of the occurrence of cardiovascular death events [2]: 18%
inhibition of mRNA expression of Ugt1a7 (Ugt1a7; rat intestine): no significant inhibition
decrease of mRNA expression of Ugt1a7 (Ugt1a7; rat liver): 40.07%
Stability: Accuracy (RE%) [3, 4]: 4.78%
Stability: Mean ± SD measured concentration [3, 4]: 15.72 ± 0.78 ng/mL
Stability: Accuracy (RE%) [3, 5]: 6.63%
Stability: Mean ± SD measured concentration [3, 5]: 853.00 ± 50.88 ng/mL
Stability: Accuracy (RE%) [3, 6]: 3.89%
Stability: Mean ± SD measured concentration [3, 6]: 1,558.33 ± 99.48 ng/ml
Stability: Accuracy (RE%) [3, 7]: −0.67%
Stability: Mean ± SD measured concentration [3, 7]: 14.90 ± 0.91 ng/mL
Stability: Accuracy (RE%) [3, 8]: 4.71%
Stability: Mean ± SD measured concentration [3, 8]: 837.67 ± 29.62 ng/mL
Stability: Accuracy (RE%) [3, 9]: 2.22%
Stability: Mean ± SD measured concentration [3, 9]: 1,533.33 ± 37.77 ng/ml
Stability: Accuracy (RE%) [3, 10]: −0.67%
Stability: Mean ± SD measured concentration [3, 10]: 14.90 ± 0.91 ng/mL
Stability: Accuracy (RE%) [3, 11]: 6.65%
Stability: Mean ± SD measured concentration [3, 11]: 853.17 ± 38.25 ng/mL
Stability: Accuracy (RE%) [3, 12]: 1.11%
Stability: Mean ± SD measured concentration [3, 12]: 1,516.67 ± 97.50 ng/ml
Stability: Accuracy (RE%) [3, 13]: 1.56%
Stability: Mean ± SD measured concentration [3, 13]: 15.23 ± 1.43 ng/mL
Stability: Accuracy (RE%) [3, 14]: 4.15%
Stability: Mean ± SD measured concentration [3, 14]: 833.17 ± 38.43 ng/mL
Stability: Accuracy (RE%) [3, 15]: −1.78%
Stability: Mean ± SD measured concentration [3, 15]: 1,473.33 ± 93.31 ng/ml
AUC(0-t) (in vivo; Sprague-Dawley, rat, in vivo, po, […], AUC0–t, rats, empagliflozin […] after sorafenib 100 mg/kg for 7 consecutive days, n = 6): 563 ± 110 ng·h/mL
AUC(0-inf) (in vivo; Sprague-Dawley, rat, in vivo, po, […], AUC0–∞, rats, empagliflozin […] after sorafenib 100 mg/kg for 7 consecutive days, n = 6): 586 ± 104 ng·h/mL
Cmax (in vivo; Sprague-Dawley, rat, in vivo, po, […], Cmax, rats, empagliflozin […] after sorafenib 100 mg/kg for 7 consecutive days, n = 6): 231 ± 78.5 ng/mL
MRT last (in vivo; Sprague-Dawley, rat, in vivo, po, […], MRT0–t, rats, empagliflozin […] after sorafenib 100 mg/kg for 7 consecutive days, n = 6): 2.86 ± 0.21 h
MRT inf (in vivo; Sprague-Dawley, rat, in vivo, po, […], MRT0–∞, rats, empagliflozin […] after sorafenib 100 mg/kg for 7 consecutive days, n = 6): 3.44 ± 0.52 h
Tmax (in vivo; Sprague-Dawley, rat, in vivo, po, […], rats, empagliflozin […] after sorafenib 100 mg/kg for 7 consecutive days, n = 6): 0.4 ± 0.17 h
Tmax (in vivo; Sprague-Dawley, rat, in vivo, po, […], rats, empagliflozin […] oral, alone, n = 6): 0.28 ± 0.12 h
half-life (in vivo; Sprague-Dawley, rat, in vivo, po, […], empagliflozin […] after sorafenib 100 mg/kg for 7 consecutive days, n = 6): 3.14 ± 1.09 h
half-life (in vivo; Sprague-Dawley, rat, in vivo, po, […], empagliflozin […] oral, alone, n = 6): 5.03 ± 2.29 h
difference in Cmax of empagliflozin (higher than control) (in vivo; rats receiving both drugs versus control group): not statistically significant
decrease of Vz/F of empagliflozin (in vivo; [16]): 50.68%
increase of AUC0–t of empagliflozin (in vivo; [16]): 44.65%
increase of AUC0–∞ of empagliflozin (in vivo; [16]): 30.59%
CLz (in vivo; [17]): 73 ± 12.5 mL/min/kg
Vz (in vivo; [17]): 20.18 ± 8.16 L/kg
Vz (in vivo; rats, empagliflozin […] oral, alone, n = 6): 40.92 ± 16.03 L/kg
decrease of mRNA expression of P-gp (P-gp; rat intestine): 22.77%
decrease of mRNA expression of P-gp (P-gp; rat liver): 61.19%
